Data set [1] deals with PC-3. In words: Antiproliferative activity against human PC3 cells measured after 48 hrs by sulforhodamine-B assay. In kind it is functional, cell-based. As to conditions: PC-3, 48 h.
The target of the next data set is T1, Histone deacetylase 8 (Homo sapiens, UniProt Q9BY41).
T1 sequence (Q9BY41 whole entry): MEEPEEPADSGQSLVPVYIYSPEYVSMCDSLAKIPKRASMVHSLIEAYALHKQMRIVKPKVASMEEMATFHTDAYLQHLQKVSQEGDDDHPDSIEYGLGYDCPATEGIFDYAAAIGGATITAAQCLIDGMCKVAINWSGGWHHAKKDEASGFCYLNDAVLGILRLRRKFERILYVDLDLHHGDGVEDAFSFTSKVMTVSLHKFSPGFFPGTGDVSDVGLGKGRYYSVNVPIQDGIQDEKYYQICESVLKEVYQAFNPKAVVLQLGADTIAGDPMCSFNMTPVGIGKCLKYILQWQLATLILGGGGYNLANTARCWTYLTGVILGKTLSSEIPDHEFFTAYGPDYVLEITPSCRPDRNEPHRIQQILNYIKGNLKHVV
In words: Inhibition of recombinant human HDAC8 using fluorogenic substrate by fluorescence assay.

A further data set concerns the target T2, Histone deacetylase 7 (Homo sapiens, UniProt Q8WUI4).
T2 sequence (Q8WUI4 whole entry): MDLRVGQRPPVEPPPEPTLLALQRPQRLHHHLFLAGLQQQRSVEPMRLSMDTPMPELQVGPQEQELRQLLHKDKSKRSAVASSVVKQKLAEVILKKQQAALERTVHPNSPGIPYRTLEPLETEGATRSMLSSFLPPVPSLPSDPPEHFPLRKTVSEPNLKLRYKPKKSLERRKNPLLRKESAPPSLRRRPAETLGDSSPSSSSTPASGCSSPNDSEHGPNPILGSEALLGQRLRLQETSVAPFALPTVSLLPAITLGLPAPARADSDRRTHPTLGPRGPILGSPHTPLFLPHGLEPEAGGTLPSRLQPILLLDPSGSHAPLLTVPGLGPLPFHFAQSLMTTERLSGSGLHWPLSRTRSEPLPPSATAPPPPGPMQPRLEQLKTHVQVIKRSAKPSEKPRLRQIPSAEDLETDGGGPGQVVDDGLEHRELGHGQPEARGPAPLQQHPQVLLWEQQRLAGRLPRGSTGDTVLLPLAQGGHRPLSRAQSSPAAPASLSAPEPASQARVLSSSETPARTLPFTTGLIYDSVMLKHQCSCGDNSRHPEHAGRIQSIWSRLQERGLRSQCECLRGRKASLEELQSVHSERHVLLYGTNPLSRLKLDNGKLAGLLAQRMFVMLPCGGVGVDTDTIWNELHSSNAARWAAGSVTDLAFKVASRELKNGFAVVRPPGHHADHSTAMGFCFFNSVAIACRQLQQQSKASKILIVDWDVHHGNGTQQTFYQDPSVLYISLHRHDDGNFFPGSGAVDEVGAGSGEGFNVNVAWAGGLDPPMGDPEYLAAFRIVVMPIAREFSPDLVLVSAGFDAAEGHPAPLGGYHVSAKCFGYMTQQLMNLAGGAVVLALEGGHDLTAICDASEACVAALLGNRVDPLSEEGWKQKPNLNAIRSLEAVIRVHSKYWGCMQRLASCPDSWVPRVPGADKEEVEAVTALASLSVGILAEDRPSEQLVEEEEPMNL
In words: Inhibition of recombinant human HDAC7 using fluorogenic substrate by fluorescence assay.

The next data set addresses Histone deacetylase 4 (Homo sapiens, UniProt P56524). Kind of data set: Inhibition of recombinant human HDAC4 using fluorogenic substrate by fluorescence assay.
Data set [2] is filed under the species Homo sapiens. In words: Inhibition of HDAC in human PC3 cells assessed as increase in alpha-tubulin acetylation at 0.01 to 10 uM by Western blot analysis. In kind it is cell-based. The method in brief: (§1)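 PC3 prostate cancer cells treated, then lysed in 20 mM Tris-HCl pH 7.5 with 150 mM NaCl, EDTA/EGTA, phosphatase and protease inhibitors, 0.1% Triton X-100. Lysates spun 13,000 rpm for 30 min, then immunoblotted for acetylated α-tubulin and acetylated histone H3.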
A general note: In western blotting, separated proteins are transferred to a membrane and probed.

For data set [3], the species on record is Homo sapiens. Kind of data set: Inhibition of HDAC in human PC3 cells assessed as increase in histone-H3 acetylation by Western blot analysis. In kind it is cell-based. The essentials: as §1
For data set [4], the system named is PC-3. Kind of data set: Antitumor activity against human PC3 cells xenografted in athymic nude mouse assessed as tumor growth inhibition at 200 mg/kg, po qd administered daily measured twice per week relative to control. In kind it is functional. Particulars: PC-3, po, read-out: TGI. The essentials:
(§2)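 Male athymic nude mice (5–6 wk) given 1 × 10⁷ PC3 cells s.c.; randomized by tumor size at ~150–350 mm³. Oral dosing daily, vehicle 5% DMSO + 5% Cremophor in D5W. Caliper volumes twice weekly, (length × width²)/2; %TGI = {1-[(Tt/T0)/(Ct/C0)]/1-[C0/Ct]}*100 against vehicle controls.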
For orientation: Xenograft models place foreign cells or tissue in a host animal.

Data set [5] concerns PC-3. In words: Antitumor activity against human PC3 cells xenografted in athymic nude mouse assessed as tumor growth inhibition at 100 mg/kg, po qd administered daily measured twice per week relative to control. Particulars: PC-3, po, read-out: TGI. In kind it is functional. The essentials: as §2
The test system of data set [6] is RPMI-8226. In words: Antitumor activity against human RPMI8226 cells xenografted in athymic nude mouse assessed as tumor growth inhibition at 100 mg/kg, ip qd measured twice per week relative to control. In kind it is functional. As to conditions: RPMI-8226, ip, read-out: TGI. The method in brief:
(§3)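 Male athymic nude mice (5–6 wk) implanted s.c. with 1 × 10⁷ RPMI-8226 myeloma cells; randomized by tumor size at ~150–350 mm³. Daily i.p. injection, vehicle 5% DMSO + 5% Cremophor in D5W. Tumor volume by calipers twice weekly as (length × width²)/2; %TGI derived from treated vs control volume ratios at time t and time 0.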

Data set [7] concerns Mus musculus. In words: Toxicity in human PC3 cells xenografted in athymic nude mouse assessed as body weight loss at 100 to 200 mg/kg, po qd administered daily measured daily during first week followed by twice per week. In kind it is organism-based. Particulars: in vivo. The method in brief: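 PC3 xenograft nude mice (male, 5–6 wk) given daily oral drug in 5% DMSO + 5% Cremophor in D5W. Body weight recorded daily in week one, then twice weekly, compared with vehicle group.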

The species named for data set [8] is Homo sapiens. Kind of data set: Inhibition of HDAC in human PC3 cells assessed as increase in alpha-tubulin acetylation by Western blot analysis. In kind it is cell-based. The essentials:
as §1

For another data set, the species on record is Sus scrofa. In words: Inhibition of purified porcine tubulin polymerization measured every 1 min for 30 mins.
The test system of data set [9] is RPMI-8226. Kind of data set: Antitumor activity against human RPMI8226 cells xenografted in ip dosed athymic nude mouse assessed as tumor growth inhibition administered once daily measured twice per week. In kind it is functional, organism-based. The method in brief:
as §3

In data set [10] the test system is RPMI-8226. Kind of data set: Antitumor activity against human RPMI8226 cells xenografted in athymic nude mouse assessed as tumor growth inhibition at 50 mg/kg, ip qd measured twice per week relative to control. In kind it is functional. As to conditions: RPMI-8226, ip, read-out: TGI. The method in brief: as §3
Data set [11] deals with Mus musculus. In words: Toxicity in human RPMI8226 cells xenografted in athymic nude mouse assessed as body weight loss at 50 to 100 mg/kg, ip qd measured daily during first week followed by twice per week. In kind it is organism-based. As to conditions: in vivo. The method in brief:
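RPMI-8226 xenograft nude mice (male, 5–6 wk) dosed i.p. daily in 5% DMSO + 5% Cremophor in D5W. Body weight measured daily for the first week, then twice weekly.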

The structures appear in SMILES notation. The source made the active and inactive calls. The rule behind the calls is not given here.

Sequence of Histone deacetylase 4 (P56524 whole entry): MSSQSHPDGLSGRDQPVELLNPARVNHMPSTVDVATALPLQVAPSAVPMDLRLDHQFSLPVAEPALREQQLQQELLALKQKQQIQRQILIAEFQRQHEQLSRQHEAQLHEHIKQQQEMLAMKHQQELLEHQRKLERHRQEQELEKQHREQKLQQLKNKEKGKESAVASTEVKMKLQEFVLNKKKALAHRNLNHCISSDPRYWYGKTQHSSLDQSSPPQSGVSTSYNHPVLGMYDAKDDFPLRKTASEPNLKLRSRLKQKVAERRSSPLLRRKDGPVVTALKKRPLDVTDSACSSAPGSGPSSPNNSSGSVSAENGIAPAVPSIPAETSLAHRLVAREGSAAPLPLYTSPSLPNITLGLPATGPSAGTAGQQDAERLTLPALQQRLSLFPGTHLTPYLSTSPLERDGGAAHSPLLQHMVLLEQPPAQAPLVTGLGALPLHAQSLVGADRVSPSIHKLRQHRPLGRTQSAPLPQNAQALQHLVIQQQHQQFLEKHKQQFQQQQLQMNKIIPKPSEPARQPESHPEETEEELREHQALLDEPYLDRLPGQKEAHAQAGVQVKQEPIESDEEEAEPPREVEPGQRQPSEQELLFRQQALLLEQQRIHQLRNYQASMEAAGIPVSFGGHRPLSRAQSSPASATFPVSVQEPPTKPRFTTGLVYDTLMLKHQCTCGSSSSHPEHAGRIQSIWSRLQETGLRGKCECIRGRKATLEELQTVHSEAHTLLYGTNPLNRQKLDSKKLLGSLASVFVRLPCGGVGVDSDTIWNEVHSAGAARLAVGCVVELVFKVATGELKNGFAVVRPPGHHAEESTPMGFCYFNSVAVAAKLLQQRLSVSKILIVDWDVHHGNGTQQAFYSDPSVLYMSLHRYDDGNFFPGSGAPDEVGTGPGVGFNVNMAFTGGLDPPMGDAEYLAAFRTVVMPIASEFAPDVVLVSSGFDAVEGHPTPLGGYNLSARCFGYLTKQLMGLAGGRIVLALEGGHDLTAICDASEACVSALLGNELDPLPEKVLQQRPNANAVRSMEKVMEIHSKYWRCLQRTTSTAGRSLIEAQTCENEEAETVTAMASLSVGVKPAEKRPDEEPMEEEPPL

One may read the IC50 as the concentration that inhibits the measured activity by half. Regarding `COc1ccc2c(C(=O)c3cc(OC)c(OC)c(OC)c3)cn(S(=O)(=O)c3cccc(/C=C/C(=O)NO)c3)c2c1`, the IC50 was 33.1 nM in the data set on PC-3 [1], 16.2 µM on Histone deacetylase 8, “Not Active” on Histone deacetylase 7 and “Not Active” on Histone deacetylase 4. For the same compound, in the data set filed under Homo sapiens [2], the inhibition entry was “Active”.

On to `COc1ccc2c(C(=O)c3cc(OC)c(OC)c(OC)c3)cn(Cc3ccc(C(=O)NO)cc3)c2c1`, for which the IC50 in the data set with PC-3 [1] amounted to 179 nM; at Histone deacetylase 8 it was 0.39 µM; on Histone deacetylase 4 (read-out: IC50) it was 1980 nM. The inhibition result in the data set listed under Homo sapiens [3] and in the data set listed under Sus scrofa was “Dose-dependent effect” each time. For the same compound, the inhibition in vivo at 200 mg/kg in the data set on PC-3 [4] amounted to 68.5%. Further, the inhibition in vivo at 100 mg/kg in the data set with PC-3 [5] was 24.8%; in the data set on RPMI-8226 [6] it was 58.2%. The Activity result in the data set with Mus musculus [7] and in the data set with Mus musculus [11] was “Non-Toxic” throughout. Further, in the data set listed under Homo sapiens [8], the alpha-tubulin acetylation increase entry was “Dose-dependent effect”. For the same compound, in the data set on RPMI-8226 [9], the TGI result is “Dose-dependent effect”. Moreover, the inhibition in vivo at 50 mg/kg in the data set with RPMI-8226 [10] was determined as 35.8%.

These data come from ChEMBL document CHEMBL4041521, “3-Aroylindoles display antitumor activity in vitro and in vivo: Effects of N1-substituents on biological activity” (Eur J Med Chem, 2017).
